Assay results of several laboratories.
Compare with care: the assays were run in different laboratories.
ADRB2: Beta-2 adrenergic receptor (ADRB2, Homo sapiens, UniProt P07550)
F10 trypsin-like site: Coagulation factor X, trypsin-like site (F10, Homo sapiens, UniProt P00742)
Ntsr1: Neurotensin receptor type 1 (Ntsr1, Rattus norvegicus, UniProt P20789)
CYP1B1: Cytochrome P450 1B1 (CYP1B1, Homo sapiens, UniProt Q16678)
PCNA: Proliferating cell nuclear antigen (PCNA, Homo sapiens, UniProt P12004)

NCC(O)c1cc(O)c(O)cc1F (centres unmarked) — Ki (ADRB2; ligand displacement, radioligand; cell membranes): 1160 µM
CC(C)(C)[C@H](NC(=O)[C@H](CCONC(=N)N)NC(=O)Cc1ccc(CN)cc1)C(=O)N[C@@H](CCONC(=N)N)C(=O)NCc1ccc(C(=N)N)cc1 — Ki (F10 trypsin-like site; enzyme activity, inhibitor; pH 8): 47 µM
FC(F)(F)c1ccc2c(c1)[C@@H]1CNC[C@H]2C1 — Ki (Neuronal acetylcholine receptor subunit alpha-7 (CHRNA7, Homo sapiens, UniProt P36544); cell-free assay): > 0.3 µM
CCc1c(C(=O)N[C@H](C(=O)O)C2CCCCC2)nn(-c2ccnc3cc(Cl)ccc23)c1-c1c(OC)cccc1OC — Kb (Ntsr1; calcium signal, antagonist, fluorescence): > 10 µM
CC(C)(C)[C@H](NC(=O)[C@H](CCCNC(=N)N)NC(=O)Cc1ccc(CN)cc1)C(=O)N[C@@H](CCONC(=N)N)C(=O)NCc1ccc(C(=N)N)cc1 — Ki (F10 trypsin-like site; enzyme activity, inhibitor; pH 8): 28 µM
O=C(N[C@H]1COC(=O)[C@@H](NC(=O)c2cccc(O)c2[O-])COC(=O)[C@@H](NC(=O)c2cccc(O)c2[O-])COC1=O)c1cccc(O)c1[O-].[Fe+3] — Kd (Neutrophil gelatinase-associated lipocalin (LCN2, Homo sapiens, UniProt P80188, C107S); binding, fluorescence; pH 7.4): 0.00041 µM
COc1cccc2c1C(=O)c1c(O)c3c(c(O)c1C2=O)C[C@@](O)(C(=O)CO)C[C@@H]3O[C@H]1C[C@H](N)[C@H](O)[C@H](C)O1 — Ki (Ileal sodium/bile acid cotransporter (SLC10A2, Homo sapiens, UniProt Q12908); transporter uptake, inhibitor): 101 µM
c1ccc2c(c1)ccc1ccc3ccccc3c12 — Kd (CYP1B1; binding, absorbance; pH 7.4): 2.5 µM
CC#CCOc1ccc(S(=O)(=O)CC2CS2)cc1 (racemic) — IC50 (72 kDa type IV collagenase (MMP2, Homo sapiens, UniProt P08253); enzyme activity, inhibitor, fluorescence): 26 µM
CC[C@H](C)[C@H](NC(=O)[C@H](CCCCN)NC(=O)[C@H](CO)NC(=O)[C@H](C)NC(=O)[C@H](CCCCN)NC(=O)[C@H](CCCCN)NC(=O)CNC(=O)[C@H](Cc1c[nH]cn1)NC(=O)[C@@H](N)CCC(N)=O)C(=O)N[C@H](C(=O)N[C@@H](CC(=O)O)C(=O)N[C@@H](Cc1c[nH]cn1)C(=O)N[C@@H](Cc1ccccc1)C(=O)N[C@@H](CCSC)C(=O)N[C@@H](CCCNC(=N)N)C(=O)N[C@@H](CC(C)C)C(=O)N1CCC[C@H]1C(=O)N[C@@H](CCCCN)C(=O)N[C@@H](C)C(=O)O)[C@@H](C)O — Kd (PCNA; binding, ITC; pH 7.4): 2.45 µM
CCOC(=O)C(CC)(CCCSCCOCCOCCOCCOCCNC(=O)OC(C)(C)C)NC(=O)c1ccc(C2CC2)c(Cc2ccc(F)cc2)n1 (centres unmarked) — EC50 (Cannabinoid receptor 2 (CNR2, Homo sapiens, UniProt P34972); cAMP, agonist): 0.013 µM
COc1cc(N)c(Cl)cc1C(=O)NC1CN2CCC1CC2 (centres unmarked) — IC50 (ADRB2; ligand displacement, radioligand; cell membranes): 244 µM
CCCCNNC(=O)c1ccc(Br)cc1 — IC50 (Histone deacetylase 7 (HDAC7, Homo sapiens, UniProt Q8WUI4); enzyme activity, inhibitor, fluorescence): > 100 µM
NCC(O)c1ccc(O)c(O)c1F (centres unmarked) — Ki (ADRB2; ligand displacement, radioligand; cell membranes): 16 µM
CC[C@H](C)[C@H](NC(=O)[C@H](CC(C)C)NC(=O)[C@H](CO)NC(=O)[C@H](CC(=O)O)NC(=O)[C@H](CCCCN)NC(=O)[C@H](CCCCN)NC(=O)CNC(=O)[C@H](Cc1c[nH]cn1)NC(=O)[C@@H](N)CCC(N)=O)C(=O)N[C@H](C(=O)N[C@@H](CC(=O)O)C(=O)N[C@@H](Cc1c[nH]cn1)C(=O)N[C@@H](Cc1ccccc1)C(=O)N[C@@H](CCSC)C(=O)N[C@@H](CCCNC(=N)N)C(=O)N[C@@H](CC(C)C)C(=O)N1CCC[C@H]1C(=O)N[C@@H](CCCCN)C(=O)N[C@@H](C)C(=O)O)[C@@H](C)O — Kd (PCNA; binding, ITC; pH 7.4): 4.55 µM
CC(C)(C)[C@H](NC(=O)[C@H](CCONC(=N)N)NC(=O)Cc1ccc(CN)cc1)C(=O)N[C@@H](CCCCN)C(=O)NCc1ccc(C(=N)N)cc1 — Ki (F10 trypsin-like site; enzyme activity, inhibitor; pH 8): 18 µM
COc1ccccc1-c1cc(C(=O)NC2(C(=O)O)CCCCC2)nn1-c1ccc(F)cc1 — Kb (Ntsr1; calcium signal, antagonist, fluorescence): > 10 µM
CC(C)C[C@H](NC(=O)[C@H](Cc1ccccc1)NC(=O)c1cnccn1)B(O)O — IC50 (Coagulation factor X (F10, Homo sapiens, UniProt P00742); enzyme activity, inhibitor): > 33 µM
CC[C@H](C)[C@H](NC(=O)[C@H](CCCCNC(C)=O)NC(=O)[C@H](CO)NC(=O)[C@H](CC(=O)O)NC(=O)[C@H](CCCCN)NC(=O)[C@H](CCCCN)NC(=O)CNC(=O)[C@H](Cc1c[nH]cn1)NC(=O)[C@@H](N)CCC(N)=O)C(=O)N[C@H](C(=O)N[C@@H](CC(=O)O)C(=O)N[C@@H](Cc1c[nH]cn1)C(=O)N[C@@H](Cc1ccccc1)C(=O)N[C@@H](CCSC)C(=O)N[C@@H](CCCNC(=N)N)C(=O)N[C@@H](CC(C)C)C(=O)N1CCC[C@H]1C(=O)N[C@@H](CCCCN)C(=O)N[C@@H](C)C(=O)O)[C@@H](C)O — Kd (PCNA; binding, ITC; pH 7.4): 6.14 µM
O=C(CCCCCCNC(=O)c1cnc(N(c2ccccc2)c2ccccc2)nc1)NO — IC50 (Polyamine deacetylase HDAC10 (HDAC10, Homo sapiens, UniProt Q969S8); enzyme activity, inhibitor, fluorescence): 0.466 µM
CC[C@H](C)[C@H](NC(=O)[C@H](CCCCN)NC(=O)[C@H](CO)NC(=O)[C@H](CC(=O)O)NC(=O)[C@H](CCCCN)NC(=O)[C@H](CCCCN)NC(=O)CNC(=O)[C@H](Cc1c[nH]cn1)NC(=O)[C@@H](N)CCC(N)=O)C(=O)N[C@H](C(=O)N[C@@H](CC(=O)O)C(=O)N[C@@H](Cc1c[nH]cn1)C(=O)N[C@@H](C)C(=O)N[C@@H](CCSC)C(=O)N[C@@H](CCCNC(=N)N)C(=O)N[C@@H](CC(C)C)C(=O)N1CCC[C@H]1C(=O)N[C@@H](CCCCN)C(=O)N[C@@H](C)C(=O)O)[C@@H](C)O — Kd (PCNA; binding, ITC; pH 7.4): 41.3 µM
CC(C)=CCc1c(O)cc2c(c1O)C(=O)C[C@@H](c1ccc(O)cc1)O2 — Ki (CYP1B1; enzyme activity, inhibitor, fluorescence; 15 min, pH 7.4): 0.23 µM
CC[C@H](C)[C@H](NC(=O)[C@H](CCCCN)NC(=O)[C@H](CO)NC(=O)[C@H](CC(=O)O)NC(=O)[C@H](CCCCN)NC(=O)[C@H](CCCCN)NC(=O)CNC(=O)[C@H](Cc1c[nH]cn1)NC(=O)[C@@H](N)CCC(N)=O)C(=O)N[C@H](C(=O)N[C@@H](CC(=O)O)C(=O)N[C@@H](C)C(=O)N[C@@H](Cc1ccccc1)C(=O)N[C@@H](CCSC)C(=O)N[C@@H](CCCNC(=N)N)C(=O)N[C@@H](CC(C)C)C(=O)N1CCC[C@H]1C(=O)N[C@@H](CCCCN)C(=O)N[C@@H](C)C(=O)O)[C@@H](C)O — Kd (PCNA; binding, ITC; pH 7.4): 126 µM
COc1cccc(OC)c1-c1cc(C(=O)NC2(C(=O)O)CCCCC2)nn1-c1ccc(F)cc1 — Kb (Ntsr1; calcium signal, antagonist, fluorescence): > 10 µM
CC[C@H](C)[C@H](NC(=O)[C@H](CCCCN)NC(=O)[C@H](CO)NC(=O)[C@H](CC(=O)O)NC(=O)[C@H](CCCCN)NC(=O)[C@H](CCCCN)NC(=O)CNC(=O)[C@H](Cc1c[nH]cn1)NC(=O)[C@@H](N)CCC(N)=O)C(=O)N[C@H](C(=O)N[C@@H](C)C(=O)N[C@@H](Cc1c[nH]cn1)C(=O)N[C@@H](Cc1ccccc1)C(=O)N[C@@H](CCSC)C(=O)N[C@@H](CCCNC(=N)N)C(=O)N[C@@H](CC(C)C)C(=O)N1CCC[C@H]1C(=O)N[C@@H](CCCCN)C(=O)N[C@@H](C)C(=O)O)[C@@H](C)O — Kd (PCNA; binding, ITC; pH 7.4): 8.67 µM
C[C@H](N)Cn1ncc2ccc3c(c21)CCCO3 — IC50 (ADRB2; ligand displacement, radioligand): 0.48 µM
